Consider 36 molecules from ChEMBL document CHEMBL4261516, “Design, synthesis and pharmacological evaluation of new 2-oxo-quinoline derivatives containing α-aminophosphonates as potential antitumor agents” (Medchemcomm, 2017).

The test system of one test is SK-OV-3. Nature of the test: Cytotoxicity against human SKOV3 cells after 48 hrs by MTT assay. It is filed as functional, cell-based. As to conditions: SK-OV-3, 48 h. The method in brief:
(§1)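 HepG2, SK-OV-3, NCI-H460 and HL 7702 lines grown as monolayers in DMEM with 10% FBS plus penicillin/streptomycin at 37 °C, 5% CO2. Exponentially growing cells were seeded and exposed to the indicated concentrations for 48 h. MTT was then added for 4 h at 37 °C, formazan was dissolved in DMSO, and OD was read at 490 nm. Each concentration was run in triplicate wells, with three independent runs per line.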

A further test has as its system HepG2. In words: Cytotoxicity against human HepG2 cells after 48 hrs by MTT assay. It is filed as functional, cell-based. As to conditions: HepG2, 48 h. In a few lines: as §1
In general terms: Tetrazolium assays rely on reduction of a dye to a coloured formazan, in cell work by metabolically active cells.

In the next test the test system is L02. In words: Cytotoxicity against human HL-7702 cells after 48 hrs by MTT assay. It is filed as cell-based. The following applies: L02, 48 h. The method in brief: as §1
The subject of a further test is NCI-H460. In words: Cytotoxicity against human NCI-H460 cells after 48 hrs by MTT assay. It is filed as functional, cell-based. As to conditions: NCI-H460, 48 h. The method in brief: as §1

Where only a bound is given, the exact number is not on record here.

For orientation: IC50 means the concentration that gives 50% inhibition.

`CCOP(=O)(Cc1ccc(/N=C/c2cc3cc(OC)ccc3[nH]c2=O)cc1)OCC`: the concentration for half-maximal inhibition (IC50) is 53 µM in the test with SK-OV-3, 17.3 µM with HepG2, above 100 µM in the test with L02 and above 100 µM with NCI-H460.

Consider `CCOP(=O)(OCC)C(Nc1ccccc1)c1cc2cc(OC)ccc2[nH]c1=O` (configuration not stated), for which the half-maximal inhibitory concentration (IC50) is 54.7 µM in the test on SK-OV-3, 60.8 µM with HepG2, above 100 µM with L02 and above 100 µM in the test with NCI-H460.

On to `CCOP(=O)(OCC)C(Nc1ccc(F)cc1)c1cc2cc3c(cc2[nH]c1=O)OCO3` (configuration not stated), for which the 50% inhibitory concentration (IC50) in the test on SK-OV-3 was 26.2 µM; with HepG2, 38 µM; with L02, above 100 µM; in the test on NCI-H460 it was 59.6 µM.

With `CCOP(=O)(Cc1ccc(/N=C/c2cc3ccccc3[nH]c2=O)cc1)OCC`, the 50% inhibitory concentration (IC50) in the test with SK-OV-3 was 36 µM; with HepG2, 17.9 µM; in the test with L02, above 100 µM; with NCI-H460 it was 57.9 µM.

Turning to `CCOP(=O)(OCC)C(Nc1ccc(F)cc1)c1cc2cc(OC)ccc2[nH]c1=O` (configuration not stated), the half-maximal inhibitory concentration (IC50) was 270 µM with SK-OV-3, 58.9 µM in the test on HepG2, above 100 µM in the test on L02 and above 100 µM in the test on NCI-H460.

As for `CCOP(=O)(OCC)C(Nc1ccc(C(F)(F)F)cc1)c1cc2cc(OC)ccc2[nH]c1=O` (configuration not stated), the half-inhibitory concentration (IC50) in the test with SK-OV-3 was 102 µM; in the test with HepG2 it was 40.1 µM; in the test with L02, above 100 µM; in the test with NCI-H460, above 100 µM.

Regarding `CCOP(=O)(OCC)C(Nc1cccc(C)c1)c1cc2ccccc2[nH]c1=O` (configuration not stated), the half-maximal inhibitory concentration (IC50) is 56 µM in the test on SK-OV-3, 65.5 µM in the test on HepG2, above 100 µM with L02 and above 100 µM with NCI-H460.

As for `O=Cc1cc2ccccc2[nH]c1=O`, the concentration for half-maximal inhibition (IC50) with SK-OV-3 is above 200 µM; with HepG2 it was above 200 µM; with L02, above 100 µM; with NCI-H460 it was above 200 µM.

With `CCOP(=O)(OCC)C(Nc1ccc(F)cc1)c1cc2cc(C)ccc2[nH]c1=O` (configuration not stated), the IC50 in the test on SK-OV-3 is 30.3 µM; with HepG2, 46.2 µM; with L02 it was above 100 µM; in the test with NCI-H460, above 100 µM.

For `CCOP(=O)(Cc1ccc(/N=C/c2cc3cc4c(cc3[nH]c2=O)OCO4)cc1)OCC`, the half-inhibitory concentration (IC50) in the test on SK-OV-3 is 47.9 µM; in the test on HepG2 it was 28.9 µM; in the test with L02, above 100 µM; in the test on NCI-H460 it was above 100 µM.

For `CCOP(=O)(OCC)C(Nc1ccc(C)cc1)c1cc2cc(C)ccc2[nH]c1=O` (configuration not stated), the IC50 in the test on SK-OV-3 is 37.2 µM; in the test with HepG2 it was 37.6 µM; in the test on L02, above 100 µM; with NCI-H460 it was above 100 µM.

Regarding `CCOP(=O)(OCC)C(Nc1ccc(C)cc1)c1cc2ccccc2[nH]c1=O` (configuration not stated), the 50% inhibitory concentration (IC50) was 66.8 µM in the test with SK-OV-3, 67.3 µM in the test on HepG2, above 100 µM in the test on L02 and above 100 µM in the test on NCI-H460.

In the case of `O=Cc1cc2cc3c(cc2[nH]c1=O)OCO3`, the IC50 in the test with SK-OV-3 is above 200 µM; in the test with HepG2, above 200 µM; in the test with L02, above 100 µM; in the test on NCI-H460 it was above 200 µM.

For the molecule `CCOP(=O)(OCC)C(Nc1ccc(C(F)(F)F)cc1)c1cc2ccccc2[nH]c1=O` (configuration not stated), the IC50 in the test on SK-OV-3 was 25.8 µM; with HepG2 it was 39.1 µM; in the test on L02, above 100 µM; in the test on NCI-H460, above 100 µM.

On to `CCOP(=O)(OCC)C(Nc1ccc([N+](=O)[O-])cc1)c1cc2cc3c(cc2[nH]c1=O)OCO3` (configuration not stated), for which the IC50 was 28.2 µM in the test on SK-OV-3, 44 µM with HepG2, above 100 µM with L02 and above 100 µM in the test with NCI-H460.

In the case of `CCOP(=O)(OCC)C(Nc1cccc(C)c1)c1cc2cc3c(cc2[nH]c1=O)OCO3` (configuration not stated), the concentration for half-maximal inhibition (IC50) in the test with SK-OV-3, in the test on HepG2, in the test with L02 and in the test on NCI-H460 was above 100 µM each time.

On to `CCOP(=O)(OCC)C(Nc1ccc(C)cc1)c1cc2cc3c(cc2[nH]c1=O)OCO3` (configuration not stated), for which the half-maximal inhibitory concentration (IC50) with SK-OV-3 is 48.9 µM; in the test with HepG2, 43.1 µM; in the test on L02, above 100 µM; with NCI-H460, above 100 µM.

In the case of `CCCCNC(c1cc2cc(C)ccc2[nH]c1=O)P(=O)(OCC)OCC` (configuration not stated), the IC50 with SK-OV-3 was 130 µM; with HepG2, 39.2 µM; in the test with L02 it was above 100 µM; with NCI-H460, above 100 µM.

`CCOP(=O)(OCC)C(Nc1cccc(C)c1)c1cc2cc(OC)ccc2[nH]c1=O` (configuration not stated): the IC50 with SK-OV-3 was 73 µM; in the test with HepG2 it was 45.5 µM; in the test on L02 it was above 100 µM; in the test on NCI-H460 it was above 100 µM.

In the case of `CCOP(=O)(OCC)C(Nc1ccccc1)c1cc2ccccc2[nH]c1=O` (configuration not stated), the IC50 in the test with SK-OV-3 was 54.1 µM; in the test with HepG2 it was 46.3 µM; in the test on L02, above 100 µM; in the test on NCI-H460, above 100 µM.

For `CCOP(=O)(OCC)C(Nc1ccccc1)c1cc2cc(C)ccc2[nH]c1=O` (configuration not stated), the half-inhibitory concentration (IC50) in the test with SK-OV-3 is 69.4 µM; in the test with HepG2, 39.6 µM; in the test with L02 it was above 100 µM; in the test with NCI-H460, above 100 µM.

For `CCOP(=O)(OCC)C(Nc1ccc([N+](=O)[O-])cc1)c1cc2ccccc2[nH]c1=O` (configuration not stated), the IC50 in the test with SK-OV-3 was 30 µM; in the test on HepG2, 75.2 µM; with L02, above 100 µM; in the test with NCI-H460 it was above 100 µM.

In the case of `CCOP(=O)(OCC)C(Nc1cccc(C)c1)c1cc2cc(C)ccc2[nH]c1=O` (configuration not stated), the IC50 is 342 µM with SK-OV-3, 46 µM in the test with HepG2, above 100 µM in the test with L02 and above 100 µM in the test on NCI-H460.

With `Cc1ccc2[nH]c(=O)c(C=O)cc2c1`, the 50% inhibitory concentration (IC50) in the test with SK-OV-3 was above 200 µM; in the test with HepG2, above 200 µM; in the test with L02 it was above 100 µM; in the test on NCI-H460 it was above 200 µM.

As for `CCOP(=O)(OCC)C(Nc1ccc([N+](=O)[O-])cc1)c1cc2cc(OC)ccc2[nH]c1=O` (configuration not stated), the IC50 is 25.1 µM with SK-OV-3, 20.8 µM in the test with HepG2, above 100 µM in the test on L02 and 44.6 µM in the test on NCI-H460.

`CCOP(=O)(OCC)C(Nc1ccc(F)cc1)c1cc2ccccc2[nH]c1=O` (configuration not stated): the IC50 was 41 µM in the test on SK-OV-3, 37.2 µM in the test with HepG2, above 100 µM in the test with L02 and above 100 µM in the test on NCI-H460.

As for `CCCCNC(c1cc2ccccc2[nH]c1=O)P(=O)(OCC)OCC` (configuration not stated), the IC50 with SK-OV-3 was 38.3 µM; in the test with HepG2 it was 61.4 µM; with L02, above 100 µM; in the test on NCI-H460, above 100 µM.

With `CCCCNC(c1cc2cc3c(cc2[nH]c1=O)OCO3)P(=O)(OCC)OCC` (configuration not stated), the concentration for half-maximal inhibition (IC50) in the test with SK-OV-3 is 37.2 µM; in the test on HepG2, 46.3 µM; in the test on L02, above 100 µM; in the test with NCI-H460, 47.9 µM.

On to `CCOP(=O)(OCC)C(Nc1ccc([N+](=O)[O-])cc1)c1cc2cc(C)ccc2[nH]c1=O` (configuration not stated), for which the IC50 with SK-OV-3 was above 200 µM; in the test with HepG2, 35.6 µM; in the test with L02, above 100 µM; in the test on NCI-H460 it was above 100 µM.

In the case of `CCOP(=O)(OCC)C(Nc1ccc(C)cc1)c1cc2cc(OC)ccc2[nH]c1=O` (configuration not stated), the half-maximal inhibitory concentration (IC50) in the test on SK-OV-3 was 60 µM; in the test on HepG2 it was 57.6 µM; in the test on L02, above 100 µM; in the test with NCI-H460, above 100 µM.

Regarding `O=c1[nH]cc(F)c(=O)[nH]1` [FLUOROURACIL], the values for the IC50 in the test on SK-OV-3 and with L02 were 26.3 µM and 58.7 µM, respectively.

For `COc1ccc2[nH]c(=O)c(C=O)cc2c1`, the IC50 in the test on SK-OV-3 was above 200 µM; with HepG2, above 200 µM; in the test with L02 it was above 100 µM; in the test with NCI-H460, above 200 µM.

For `CCCCNC(c1cc2cc(OC)ccc2[nH]c1=O)P(=O)(OCC)OCC` (configuration not stated), the 50% inhibitory concentration (IC50) in the test on SK-OV-3 was 58.2 µM; in the test on HepG2, 43.2 µM; with L02 it was above 100 µM; in the test with NCI-H460, above 100 µM.

In the case of `CCOP(=O)(OCC)C(Nc1ccc(C(F)(F)F)cc1)c1cc2cc3c(cc2[nH]c1=O)OCO3` (configuration not stated), the half-maximal inhibitory concentration (IC50) in the test on SK-OV-3 is 22.4 µM; with HepG2 it was 79 µM; in the test with L02 it was above 100 µM; in the test on NCI-H460, above 100 µM.

On to `CCOP(=O)(OCC)C(Nc1ccccc1)c1cc2cc3c(cc2[nH]c1=O)OCO3` (configuration not stated), for which the half-maximal inhibitory concentration (IC50) is 65 µM in the test on SK-OV-3, 45.2 µM in the test with HepG2, above 100 µM in the test on L02 and above 100 µM in the test with NCI-H460.

In the case of `CCOP(=O)(OCC)C(Nc1ccc(C(F)(F)F)cc1)c1cc2cc(C)ccc2[nH]c1=O` (configuration not stated), the half-inhibitory concentration (IC50) in the test on SK-OV-3 was 191 µM; in the test on HepG2 it was 68.1 µM; with L02 it was above 100 µM; in the test on NCI-H460, above 100 µM.
